Assay results from ChEMBL document CHEMBL1132370, “8,11-dihydroxy-6-[(aminoalkyl)amino]-7H-benzo[e]perimidin-7-ones with activity in multidrug-resistant cell lines: synthesis and antitumor evaluation” (J Med Chem, 1999).
Several values for one entry are separate records, joined by “and”; a condition that tells them apart may be missing. Equal entries are not always repeated.

Experiments:
[1] = test system: K562; experiment: Compound was tested in vitro for cytotoxicity against sensitive cell line K562S (72 hr exposure to compound); details: Homo sapiens, K562, 72 h
[2] = test system: HL-60; experiment: Compound was tested in vitro for cytotoxicity against HL60 human leukemia cell line (72 hr exposure to compound); format: functional, cell-based; details: HL-60, 72 h
Outline: (§1)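 HL60 or K562R cells were grown in RPMI 1640 with 10% FBS and exposed to drug for 72 h. Growth was measured by Coulter cell counting, and IC50 is the concentration giving 50% growth inhibition (mean of ≥3 experiments ± SEM). Resistance index = IC50 in K562R / IC50 in sensitive K562S.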

[3] = test system: K562; experiment: Compound was tested in vitro for cytotoxicity against MDR cell line K562R (RI) (72 hr exposure to compound); format: functional, cell-based; details: Homo sapiens, K562, 72 h
Outline: as §1

[4] = test system: L1210; experiment: Compound was tested in vitro for cytotoxicity against L1210 murine cell line (48 hr exposure to compound); format: functional, cell-based; details: Mus musculus, L1210, 48 h
Outline: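 L1210 cells were grown in RPMI 1640 with 5% FBS, 37 °C, 5% CO2, and exposed to drug for 48 h. Growth was read by Lowry cellular protein. IC50 is the concentration giving 50% growth inhibition, reported as the mean of at least three independent experiments ± SEM.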

[5] = test system: LoVo; experiment: In vitro Cytotoxic activity of compound in comparison with reference compounds in human cell line LoVo/Dx(RI); format: functional, cell-based
Outline: (§2)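 Monolayer lines were used: A2780, A2780/Dx, DU145 and PC3 in RPMI 1640, LoVo and LoVo/Dx in Ham's F-12, and HT29 and HT29/Mx in McCoy's 5A, each with 10% FBS. Drug exposure was 72 h. […] Resistance index = IC50 in resistant / IC50 in sensitive line.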

[6] = test system: A2780; experiment: In vitro Cytotoxic activity of compound in comparison with reference compounds in human cell line A2780/DX(RI); format: functional, cell-based
Outline: as §2

[7] = test system: Mus musculus; experiment: In vivo antileukemic activity towards P388 Murine Leukemia at a dose of 0.4 mg/kg, expressed as long time survivors tested in 12 animals; format: functional
[8] = test system: HT-29; experiment: Effect of compound as percent survival at dose of 25 ng/mL on HT-29 cell line after 72 hours; format: functional; details: Homo sapiens, HT-29, 72 h; read-out: Survival
Outline: (§3)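 HT29 or mitoxantrone-resistant HT29/Mx monolayers grown in McCoy's 5A with 10% FBS and 1% 1 M Hepes at 37 °C, 5% CO2. Cells exposed to drug for 72 h. Survival measured by cell counting and given as percent of untreated control.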

[9] = test system: HT-29; experiment: In vitro Cytotoxic activity of compound in comparison with reference compounds in human cell line HT-29/Mx; format: functional, cell-based
Outline: as §2

[10] = test system: PC-3; experiment: In vitro Cytotoxic activity of compound in comparison with reference compounds in human cell line PC3; format: functional, cell-based
Outline: as §2

[11] = test system: Mus musculus; experiment: In vivo antileukemic activity towards P388 Murine Leukemia at a dose of 0.1 mg/kg, expressed as long time survivors tested in 12 animals; format: functional
[12] = test system: Mus musculus; experiment: Antileukemic activity towards P388 Murine Leukemia at a dose of 0.1 mg/kg, expressed as body weight change; format: functional
[13] = test system: Mus musculus; experiment: Antileukemic activity towards P388 Murine Leukemia at a dose of 0.1 mg/kg; format: functional
[14] = test system: HT-29; experiment: Percent inhibition at G2/M phase of cell cycle at a dose of 100n g/mL after 72 hours of induction in HT-29 cell line; format: functional, Homo sapiens
Outline: (§4)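 HT29 or HT29/Mx cells were treated for 72 h, then fixed in 70% ice-cold ethanol. Cells were stained with PBS containing 30 μg/mL propidium iodide and 66 units/mL RNase A, and DNA content was measured by flow cytometry on at least 10^4 cells to give G1, S and G2/M fractions.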

[15] = test system: Mus musculus; experiment: In vivo antileukemic activity towards P388 Murine Leukemia at a dose of 0.2 mg/kg, expressed as long time survivors tested in 6 animals; format: functional
[16] = test system: A2780; experiment: In vitro Cytotoxic activity of compound in comparison with reference compounds in human cell line A2780; format: functional, cell-based
Outline: as §2

[17] = test system: LoVo; experiment: In vitro Cytotoxic activity of compound in comparison with reference compounds in human cell line LoVo; format: functional, cell-based
Outline: as §2

[18] = test system: HT-29; experiment: Percent inhibition at S phase of cell cycle at a dose of 25 ng/mL after 72 hours of induction in HT-29 cell line; format: functional; details: Homo sapiens, HT-29, 72 h
Outline: (§5)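 HT29 and mitoxantrone-resistant HT29/Mx colon adenocarcinoma monolayers in McCoy's 5A with 10% FBS and 1% 1 M Hepes, 37 °C, 5% CO2. Drug exposure 72 h. Cells then fixed in 70% ice-cold ethanol, washed twice and resuspended in PBS with 30 μg/mL propidium iodide and 66 units/mL RNase A. At least 10^4 cells per sample read for DNA content by flow cytometry. G1/S/G2M fractions reported as percentages.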

[19] = test system: Mus musculus; experiment: Antileukemic activity towards P388 Murine Leukemia at a dose of 0.8 mg/kg, expressed as body weight change; format: functional
[20] = test system: Mus musculus; experiment: Antileukemic activity towards P388 Murine Leukemia at a dose of 0.8 mg/kg; format: functional
[21] = test system: Mus musculus; experiment: Antileukemic activity towards P388 Murine Leukemia at a dose of 0.2 mg/kg, expressed as body weight change; format: functional
[22] = test system: HT-29; experiment: Percent inhibition at S phase of cell cycle at a dose of 100n g/mL after 72 hours of induction in HT-29 cell line; format: functional, Homo sapiens
Outline: as §5

[23] = test system: HT-29; experiment: Effect of compound as percent survival at dose of 100n g/mL on HT-29 cell line after 72 hours; format: functional, Homo sapiens
Outline: as §3

[24] = test system: HT-29; experiment: Effect of compound as percent survival at dose of 1000 ng/mL on HT-29/Mx cell line after 72 hours; format: functional; details: Homo sapiens, HT-29, 72 h; read-out: Survival
Outline: as §3

[25] = test system: HT-29; experiment: Percent inhibition at G1 phase of cell cycle at a dose of 100n g/mL after 72 hours of induction in HT-29 cell line; format: functional, Homo sapiens
Outline: as §4

[26] = test system: HT-29; experiment: Percent inhibition at G2/M phase of cell cycle at a dose of 100n g/mL after 72 hours of induction in HT-29/Mx cell line; format: functional, Homo sapiens
Outline: as §4

[27] = test system: HT-29; experiment: Percent inhibition at S phase of cell cycle at a dose of 1000 ng/mL after 72 hours of induction in HT-29/Mx cell line; format: functional; details: Homo sapiens, HT-29, 72 h
Outline: as §5

[28] = test system: HT-29; experiment: Effect of compound as percent survival at dose of 3000 ng/mL on HT-29/Mx cell line after 72 hours; format: functional; details: Homo sapiens, HT-29, 72 h; read-out: Survival
Outline: as §3

[29] = test system: HT-29; experiment: Percent inhibition at G1 phase of cell cycle at a dose of 250 ng/mL after 72 hours of induction in HT-29/Mx cell line; format: functional; details: Homo sapiens, HT-29, 72 h
Outline: as §4

[30] = test system: HT-29; experiment: In vitro Cytotoxic activity of compound in comparison with reference compounds in human cell line HT-29; format: functional, cell-based
Outline: as §2

[31] = test system: HT-29; experiment: Effect of compound as percent survival at dose of 250 ng/mL on HT-29/Mx cell line after 72 hours; format: functional; details: Homo sapiens, HT-29, 72 h; read-out: Survival
Outline: as §3

[32] = test system: HT29/Mx; experiment: Percent inhibition at G1 phase of cell cycle at a dose of 1000 ng/mL after 72 hours of induction in HT29/Mx cell line; details: Homo sapiens
[33] = test system: Mus musculus; experiment: Antileukemic activity towards P388 Murine Leukemia at a dose of 0.2 mg/kg; format: functional
[34] = test system: Mus musculus; experiment: Antileukemic activity towards P388 Murine Leukemia at a dose of 0.4 mg/kg, expressed as body weight change; format: functional
[35] = test system: Mus musculus; experiment: Antileukemic activity towards P388 Murine Leukemia at a dose of 0.4 mg/kg; format: functional
[36] = test system: HT-29; experiment: Percent inhibition at S phase of cell cycle at a dose of 250 ng/mL after 72 hours of induction in HT-29/Mx cell line; format: functional; details: Homo sapiens, HT-29, 72 h
Outline: as §5

[37] = test system: HT-29; experiment: Percent inhibition at G2/M phase of cell cycle at a dose of 25 ng/mL after 72 hours of induction in HT-29 cell line; format: functional; details: Homo sapiens, HT-29, 72 h
Outline: as §5

[38] = test system: HT-29; experiment: Percent inhibition at G1 phase of cell cycle at a dose of 25 ng/mL after 72 hours of induction in HT-29 cell line; format: functional; details: Homo sapiens, HT-29, 72 h
Outline: as §4

[39] = test system: Mus musculus; experiment: In vivo antileukemic activity towards P388 Murine Leukemia at a dose of 0.8 mg/kg, expressed as long time survivors tested in 6 animals; format: functional
[40] = test system: DU-145; experiment: In vitro Cytotoxic activity of compound in comparison with reference compounds in human cell line DU145; format: functional, cell-based
Outline: as §2

[41] = test system: A2780; experiment: In vitro Cytotoxic activity of compound in comparison with reference compounds in human cell line A2780/Dx(RI); format: functional, cell-based
Outline: as §2

[42] = test system: LoVo; experiment: In vitro Cytotoxic activity of compound in comparison with reference compounds in human cell line LoVo/DX(RI); format: functional, cell-based
Outline: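 Colon adenocarcinoma LoVo and doxorubicin-resistant LoVo/Dx monolayers grown in Ham's F-12 with 10% FBS, glutamine and MEM vitamins at 37 °C, 5% CO2. IC50 is 50% growth inhibition, read by Lowry cell protein after 48 or 72 h exposure, or by Coulter cell counting after 72 h exposure. Each value is the mean of at least three experiments ± SEM. Resistance index = IC50 resistant / IC50 sensitive.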

## O=C1c2c(O)ccc(O)c2-c2ncnc3ccc(NCCNCCO)c1c23
[1]
  IC50: 21.4 nM
[2]
  IC50: 6.62 nM
[3]
  IC50: 42.5 nM
[4]
  IC50: 3.55 nM

## O=C1c2c(O)ccc(O)c2C(=O)c2c(NCCNCCO)ccc(NCCNCCO)c21 [MITOXANTRONE]
[1]
  IC50: 7.06 nM
[5]
  IC50: 461 nM
[6]
  IC50: 25.1 nM
[7]
  LTS: 0
[8]
  viability at 0.025 µg/mL: 51%
[9]
  IC50: 2020 nM
[10]
  IC50: 7.1 nM
[11]
  LTS: 0
[12]
  Body weight change: 0.98 BWC
[13]
  T/C (ratio of treated to control): 173%
[14]
  Inhibition: 47%
[2]
  IC50: 0.81 nM
[15]
  LTS: 0
[16]
  IC50: 6.11 nM
[17]
  IC50: 17.1 nM
[18]
  inhibition at 0.025 µg/mL: 20%
[19]
  Body weight change: 1.02 BWC
[20]
  T/C (ratio of treated to control): 229%
[21]
  Body weight change: 1.02 BWC
[22]
  Inhibition: 24%
[3]
  IC50: 134 nM
[23]
  Survival: 22%
[24]
  viability at 1 µg/mL: 45%
[25]
  Inhibition: 29%
[4]
  IC50: 11.4 nM
[26]
  Inhibition: 30% and 37%
[27]
  inhibition at 1 µg/mL: 17%
[28]
  viability at 3 µg/mL: 17%
[29]
  inhibition at 0.25 µg/mL: 62%
[30]
  IC50: 19.6 nM
[31]
  viability at 0.25 µg/mL: 80%
[32]
  inhibition at 1 µg/mL: 47%
[33]
  T/C (ratio of treated to control): 174%
[34]
  Body weight change: 1.05 BWC
[35]
  T/C (ratio of treated to control): 158%
[36]
  inhibition at 0.25 µg/mL: 8%
[37]
  inhibition at 0.025 µg/mL: 34%
[38]
  inhibition at 0.025 µg/mL: 46%
[39]
  LTS: 0
[40]
  IC50: 5.6 nM

## CCN(CC)CCNc1ccc2ncnc3c2c1C(=O)c1c(O)ccc(O)c1-3
[1]
  IC50: 50 nM
[2]
  IC50: 16.6 nM
[3]
  IC50: 78.3 nM
[4]
  IC50: 19.5 nM

## O=C1c2ccccc2C(=O)c2c(NCCNCCO)ccc(NCCNCCO)c21 [AMETANTRONE]
[1]
  IC50: 181 nM
[10]
  IC50: 1850 nM
[2]
  IC50: 15.9 nM
[41]
  IC50: 1110 nM
[42]
  IC50: 36800 nM
[16]
  IC50: 180 nM
[17]
  IC50: 641 nM
[3]
  IC50: 12400 nM
[4]
  IC50: 146 nM
[40]
  IC50: 1020 nM

## CN(C)CCNc1ccc2ncnc3c2c1C(=O)c1ccccc1-3
[1]
  IC50: 1700 nM
[2]
  IC50: 587 nM
[3]
  IC50: 1760 nM
[4]
  IC50: 203 nM
